Data on four compounds can be found in publication PMC6088244 (Biochemistry, 2018).

One series concerns the target PDE8A1 (480–820) (Homo sapiens, UniProt O60658). Put plainly: PDE enzymatic assay with 3H-cAMP or 3H-cGMP as substrates. It counts as biochemical. In outline: (§1)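 PDE catalytic domains were incubated with 20 mM Tris-HCl pH 7.5, 10 mM MgCl2, 0.5 mM DTT and 3H-cAMP or 3H-cGMP (20–40k cpm/assay) for 15 min at room temperature. The reaction was stopped with 0.2 M ZnSO4, and product was precipitated with 0.2 N Ba(OH)2. Supernatant radioactivity was scintillation-counted. Nine inhibitor concentrations were tested; rolipram was the reference.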

Another series concerns the target PDE5A1 (535–860) (Homo sapiens, UniProt O76074). Nature of the series: PDE enzymatic assay with 3H-cAMP or 3H-cGMP as substrates. It counts as biochemical. The essentials:
(§2)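 Recombinant PDE catalytic domains incubated at room temperature for 15 min in 20 mM Tris.HCl pH 7.5, 10 mM MgCl2, 0.5 mM DTT, with 3H-cAMP or 3H-cGMP at 20–40k cpm/assay. Stopped with 0.2 M ZnSO4. Product precipitated with 0.2 N Ba(OH)2. Unreacted substrate in supernatant counted by liquid scintillation. Nine inhibitor concentrations tested. Rolipram served as reference.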

The target in another series is PDE2A3 (580–941) (Homo sapiens, UniProt O00408). The series is described as above. It is filed as biochemical. In outline:
as §2

A further series addresses PDE4B2B (Homo sapiens, UniProt Q07343). The series is described as above. It counts as biochemical. The settings on record: IC50, PDE4B2B (152–528). The essentials:
as §2

The target of the next series is PDE10A2 (448–789) (Homo sapiens, UniProt Q9Y233). Nature of the series: PDE enzymatic assay with 3H-cAMP or 3H-cGMP as substrates. It is filed as biochemical. In outline: as §1
A further series has as its target T1, PDE11A4 (563–934) (Homo sapiens, UniProt Q9HCR9).
T1 sequence (Q9HCR9 563-933 limits assumed): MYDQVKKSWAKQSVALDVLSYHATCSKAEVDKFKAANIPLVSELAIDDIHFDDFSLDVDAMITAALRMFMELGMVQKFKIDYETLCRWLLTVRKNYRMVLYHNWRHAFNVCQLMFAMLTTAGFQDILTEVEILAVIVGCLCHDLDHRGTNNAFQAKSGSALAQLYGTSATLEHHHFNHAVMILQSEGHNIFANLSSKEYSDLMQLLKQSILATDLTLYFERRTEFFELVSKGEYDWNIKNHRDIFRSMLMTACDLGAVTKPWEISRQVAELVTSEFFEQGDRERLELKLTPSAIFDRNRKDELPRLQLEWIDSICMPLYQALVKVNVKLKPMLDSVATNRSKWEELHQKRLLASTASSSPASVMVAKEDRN
The description is as above. It is filed as biochemical. In outline: as §1

For a further series, the target named is PDE3A1 (665–1141) (Homo sapiens, UniProt Q14432). The series is described as above. It counts as biochemical. The essentials:
as §1

A further series has as its target PDE7A1 (130–482) (Homo sapiens, UniProt Q13946). Nature of the series: PDE enzymatic assay with 3H-cAMP or 3H-cGMP as substrates. It counts as biochemical. In outline:
as §2

A further series addresses PDE9A1 (181–506) (Homo sapiens, UniProt O76083). The description is as above. It is filed as biochemical. The essentials:
as §2

In series [1] the test system is mice. Nature of the series: Open-field test. It is filed as in vivo. The essentials: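 Naive male ICR mice received test compound, rolipram or vehicle by i.p. injection. Thirty minutes later each was placed in the centre of an open-field box with its floor divided into 4 identical squares and explored for 5 min. Line crossings (all four paws over the line) and rears were counted. Means ± S.E., n = 8–9; one-way ANOVA with Dunnett's test.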

Series [2] can be described thus: Pharmacokinetic properties in mice. It is filed as in vivo. The settings on record: 5 mg/kg. The essentials: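 Male ICR mice were dosed at 5 mg/kg. The stock dosing sample was 10 mg test compound in 10 ml saline containing 1% DMSO, 40% 2-hydroxypropyl-β-cyclodextrin and 6% Solutol HS 15. It was vortexed and sonicated until fully dissolved.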
For the next series, the system named is LPS-induced TNFa release. The conditions noted are these: read-out: IC50 of LPS-induced TNFa release, cited from earlier work.
In series [3] the test system is mice. Put plainly: Object recognition test. It counts as in vivo. The settings on record: i.p. 30 min prior to the test; for memory in the object recognition test: Fig. 5A. The essentials:
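Male ICR mice (22–24 g) were housed at 22–23 °C on a 12-h light-dark cycle with free food and water. Test compound, rolipram or vehicle was given i.p. 30 min before testing. Mice were trained to tell a novel from a familiar object with a 24-hour delay. Exploration times (Tn, Tf) were recorded over 3 min. n = 8–9; one-way ANOVA with Dunnett's post hoc test.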

The subject of another series is PDE4D. The conditions noted are these: read-out: IC50 against PDE4D; racemic Zl-n-91; cited from earlier work.
The subject of series [4] is mice. The settings on record: at the same dose required for producing a memory-enhancing effect; cited from earlier work.
[5] abbreviates: doses of 0.01–0.5 mg/kg, 30 min after injection.

Read-outs that look alike come from different tables or passages of the source.

PDE8A1 (480–820), sequence (O60658 480-820): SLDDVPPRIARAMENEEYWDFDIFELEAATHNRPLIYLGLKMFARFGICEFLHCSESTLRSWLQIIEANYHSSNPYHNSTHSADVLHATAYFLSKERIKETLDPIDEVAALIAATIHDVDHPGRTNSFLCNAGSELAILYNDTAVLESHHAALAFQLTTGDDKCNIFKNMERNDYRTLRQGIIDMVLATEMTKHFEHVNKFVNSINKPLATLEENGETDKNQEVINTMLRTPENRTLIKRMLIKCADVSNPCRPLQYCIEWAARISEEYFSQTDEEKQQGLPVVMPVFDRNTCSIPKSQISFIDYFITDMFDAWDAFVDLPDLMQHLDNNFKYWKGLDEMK
PDE4B2B, sequence (Q07343 324-700): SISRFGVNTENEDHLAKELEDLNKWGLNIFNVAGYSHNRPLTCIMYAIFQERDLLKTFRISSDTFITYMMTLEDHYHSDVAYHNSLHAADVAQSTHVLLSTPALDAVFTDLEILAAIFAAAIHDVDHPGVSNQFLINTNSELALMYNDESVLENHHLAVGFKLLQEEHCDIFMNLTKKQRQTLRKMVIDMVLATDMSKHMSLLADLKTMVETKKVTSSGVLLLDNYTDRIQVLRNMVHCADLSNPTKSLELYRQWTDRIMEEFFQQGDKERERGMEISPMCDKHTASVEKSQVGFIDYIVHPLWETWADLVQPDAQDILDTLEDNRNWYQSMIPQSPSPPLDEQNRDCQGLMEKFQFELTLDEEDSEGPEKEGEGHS
PDE10A2 (448–789), sequence (Q9Y233 714-1055): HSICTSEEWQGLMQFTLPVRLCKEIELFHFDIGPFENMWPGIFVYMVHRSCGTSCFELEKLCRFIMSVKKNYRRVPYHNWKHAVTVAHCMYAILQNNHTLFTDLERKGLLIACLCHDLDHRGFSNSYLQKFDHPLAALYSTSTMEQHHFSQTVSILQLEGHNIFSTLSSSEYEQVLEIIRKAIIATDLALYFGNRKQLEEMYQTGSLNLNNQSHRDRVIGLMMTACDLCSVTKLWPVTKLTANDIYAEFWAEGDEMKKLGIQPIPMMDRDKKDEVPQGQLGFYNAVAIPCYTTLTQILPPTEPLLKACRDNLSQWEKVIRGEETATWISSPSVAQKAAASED
PDE2A3 (580–941), sequence (O00408 580-941): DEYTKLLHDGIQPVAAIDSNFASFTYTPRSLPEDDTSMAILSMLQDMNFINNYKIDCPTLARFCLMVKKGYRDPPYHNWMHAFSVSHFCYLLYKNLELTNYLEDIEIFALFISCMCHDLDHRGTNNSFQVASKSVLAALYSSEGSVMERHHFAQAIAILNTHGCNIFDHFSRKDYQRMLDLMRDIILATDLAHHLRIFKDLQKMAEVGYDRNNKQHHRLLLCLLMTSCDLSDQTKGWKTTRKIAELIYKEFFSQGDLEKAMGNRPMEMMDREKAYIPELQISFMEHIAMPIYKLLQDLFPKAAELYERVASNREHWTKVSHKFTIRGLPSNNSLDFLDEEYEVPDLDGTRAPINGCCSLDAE
PDE3A1 (665–1141), sequence (Q14432 665-1141): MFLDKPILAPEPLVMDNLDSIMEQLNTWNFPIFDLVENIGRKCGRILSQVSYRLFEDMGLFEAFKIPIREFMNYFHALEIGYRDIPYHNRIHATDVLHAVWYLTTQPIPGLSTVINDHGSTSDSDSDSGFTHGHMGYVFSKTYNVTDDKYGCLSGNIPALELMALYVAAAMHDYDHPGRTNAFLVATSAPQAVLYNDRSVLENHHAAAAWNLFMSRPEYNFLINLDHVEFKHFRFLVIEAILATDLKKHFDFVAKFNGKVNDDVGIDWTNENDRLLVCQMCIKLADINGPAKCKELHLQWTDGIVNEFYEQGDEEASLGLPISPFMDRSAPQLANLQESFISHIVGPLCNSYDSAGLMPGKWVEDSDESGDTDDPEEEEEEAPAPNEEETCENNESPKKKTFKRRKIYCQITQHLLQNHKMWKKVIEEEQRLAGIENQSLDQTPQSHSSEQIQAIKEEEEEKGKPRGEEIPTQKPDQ
PDE9A1 (181–506), sequence (O76083 241-566): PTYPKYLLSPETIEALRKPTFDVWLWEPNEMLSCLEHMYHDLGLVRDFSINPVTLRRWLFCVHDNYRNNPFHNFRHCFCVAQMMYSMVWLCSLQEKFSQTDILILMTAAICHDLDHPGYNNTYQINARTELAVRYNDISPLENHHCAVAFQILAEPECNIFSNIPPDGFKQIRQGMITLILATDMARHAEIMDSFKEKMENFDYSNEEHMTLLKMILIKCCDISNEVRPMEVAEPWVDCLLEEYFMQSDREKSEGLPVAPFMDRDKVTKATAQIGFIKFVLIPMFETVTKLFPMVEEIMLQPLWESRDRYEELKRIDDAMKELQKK
PDE7A1 (130–482), sequence (Q13946 130-482): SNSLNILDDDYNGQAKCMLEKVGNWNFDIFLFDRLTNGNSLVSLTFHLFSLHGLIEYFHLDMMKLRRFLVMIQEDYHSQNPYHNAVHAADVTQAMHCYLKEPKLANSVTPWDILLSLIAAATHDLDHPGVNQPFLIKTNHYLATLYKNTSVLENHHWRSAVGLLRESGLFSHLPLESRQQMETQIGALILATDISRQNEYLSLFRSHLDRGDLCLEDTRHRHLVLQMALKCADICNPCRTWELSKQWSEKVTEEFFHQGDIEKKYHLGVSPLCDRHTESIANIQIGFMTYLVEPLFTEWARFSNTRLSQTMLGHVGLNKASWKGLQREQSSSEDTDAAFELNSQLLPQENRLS

In general, IC50 refers to the concentration needed to halve the response being measured. As for `CC(C)CC(=O)c1ccc(OC(F)F)c(O[C@H]2CCOC2)c1` [(S)-Zl-n-91, 1-(4-(difluoromethoxy)-3-((tetrahydrofuran-3-yl)oxy)phenyl)-3-methylbutan-1-one], the IC50 at PDE8A1 (480–820) stood at 8.6 ± 0.7 µM; against PDE5A1 (535–860) it was 130 ± 23 µM; on PDE2A3 (580–941), 83 ± 12 µM; against PDE4B2B, 20 ± 4 nM; against PDE10A2 (448–789), 16 ± 1 µM; at PDE11A4 (563–934), 23 ± 4 µM. Moreover, the IC50 against PDE3A1 (665–1141) was determined as 46 ± 3 µM; against PDE7A1 (130–482) it was 17 ± 3 µM; against PDE9A1 (181–506), 84 ± 10 µM.
By AUC is commonly meant the area under the concentration-time curve, a measure of exposure. A low value points to less exposure. The term AUC(0-t) denotes exposure summed from dosing to a finite time, without extrapolation to infinity. Usually MRT inf stands for the average time that molecules of a dose stay in the body. In general, Vd refers to a proportionality between amount in the body and measured concentration, not a real space. Low readings indicate confinement near the circulation, high ones extensive tissue distribution. By clearance is commonly meant the rate of elimination divided by the concentration. Low readings indicate a low capacity for elimination, high ones a high capacity for elimination. As a reminder, the half-life is how long it takes for the measured level to halve. Low readings indicate fast loss, high ones slow loss. As usually defined, the Cmax is the maximum level reached in the sampled fluid or tissue. Broadly, the Tmax is the time at which the peak concentration occurs. What is called Vd/F is the volume of distribution divided by bioavailability. For the compound `CC(C)CC(=O)c1ccc(OC(F)F)c(OC2CCOC2)c1` (centres unmarked) [Zl-n-91, 1-(4-(difluoromethoxy)-3-((tetrahydrofuran-3-yl)oxy)phenyl)-3-methylbutan-1-one], in the series on mice [1], the locomotor activity entry is listed as “not altered”. Also, the sedation result with mice [1] (dose of 0.5 mg/kg) is “does not produce sedation”. In the series on mice [1] (setting [5]), the line crossings entry is on record as “altered neither” and the rears entry is recorded as “altered neither”. For the same compound, in series [2] (PO, male mice), the “CL(F)” value came to 20.5 L/h/kg and the “F (bioavailability)” value was determined as 33.3%. Besides, in series [2] (male, ICR, mouse, plasma, iv), the AUC amounted to 728 ng·h/mL, the AUC(0-t) turned out to be 725 ng·h/mL, the C0 turned out to be 6030 ng/mL and the mean residence time MRT inf amounted to 20.4 min. Further, in series [2] (male, ICR, mouse, plasma, iv), the distribution volume (Vd) was found to be 2.31 L/kg, the clearance was 115 mL/min/kg and the half-life is 37.2 min. Moreover, in series [2] (male, ICR, mouse, plasma, po), the AUC is 244 ng·h/mL, the AUC(0-t) was 241 ng·h/mL, the peak level (Cmax) was 96.5 ng/mL and the Tmax amounted to 2 h. In [2] (male, ICR, mouse, plasma, po), this compound showed a Vd/F of 39.9 L/kg and a half-life of 81 min. Besides, in the series with LPS-induced TNFa release (whole blood cell), the half-inhibitory concentration (IC50) is 40 nM. In addition, in the series with mice [3], the “memory in the object recognition test” value is given as “enhanced memory”. The 50% inhibitory concentration (IC50) in the series on PDE4D was 26 nM.
Consider `COc1ccc([C@]2(C#N)CC[C@@H](C(=O)O)CC2)cc1OC1CCCC1` [cilomilast, reference compound], for which the IC50 with LPS-induced TNFa release (whole blood) was above 10000 nM.
With `COc1ccc(C2CNC(=O)C2)cc1OC1CCCC1` (centres unmarked) [rolipram], the locomotor activity result with mice [4] is recorded as “decreased locomotor activity”. Also, the “increase of discrimination ratio (Tn-Tf)/(Tn+Tf)” value in the series on mice [3] (0.3 mg/kg, versus vehicle) is given as “about 4 times”. Besides, the “memory in the object recognition test” value in the series with mice [3] was “enhanced memory”.
